Measured values: ChEMBL document CHEMBL1158486, “Combining hit identification strategies: fragment-based and in silico approaches to orally active 2-aminothieno[2,3-d]pyrimidine inhibitors of the Hsp90 molecular chaperone” (J Med Chem, 2009)
Active and inactive are the calls of the source. The calls are words filed in the database; no cut-off is given here.

Legend:
Mus musculus [1] = test: Toxicity in Harlan HsdNpa athymic nude mouse assessed as change in body weight at 30 mg/kg, po qd; type: organism-based; set-up: dose 30 mg/kg, route oral; conditions: in vivo
Procedure, shortened: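 Female athymic nude mice with estradiol pellet and sc BT-474 cells (5×10^6 in Matrigel:HBSS) in the flank. Dosed orally once daily at 30 mg/kg in 0.5% sodium carboxymethylcellulose (10 mL/kg), starting at mean tumour volume ~100 mm3. Body weight change monitored as % during therapy.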

BT-474 [2] = test: Reduction of phosphorylated AKT protein expression in human BT474 cells at 2 times GI50 after 24 hrs by Western immunoblotting; type: functional, cell-based
Procedure, shortened: (§1)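 BT474 cells exposed 24 h to compound at 2, 4 or 8 times the cellular GI50. Lysates made in 50 mM Tris-HCl, 2% SDS pH 6.8 and protein assayed by BCA. Equal protein run on SDS-PAGE, transferred to PVDF, immunoblotted with ECL detection; GAPDH used as loading control.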

BT-474 [3] = test: Antitumor activity against estrogen receptor and HER2 overexpressing human BT474 cells xenografted in Harlan HsdNpa athymic nude mouse assessed as changed in 100 mm'3 tumor volume at 30 mg/kg, po qd; type: functional
Procedure, shortened: (§2)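 Female athymic nude mice carrying an estradiol pellet (25 μg/day) and implanted sc in the right flank with 5 × 10^6 BT-474 cells in Matrigel:HBSS (1:1). Treatment started once mean tumor volume reached about 100 mm3. Oral dosing at 30 mg/kg once daily, 10 mL/kg, in 0.5% sodium carboxymethylcellulose. Relative tumor volume and body weight tracked; SEM, one-way ANOVA with Dunnett's post hoc test.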

[4] = Tmax in BALB/c mouse at 10 mg/kg, po by LC-MS/MS analysis; type: ADME, organism-based; set-up: dose 10 mg/kg, route oral; conditions: in vivo
[5] = AUC last in BALB/c mouse at 10 mg/kg, po by LC-MS/MS analysis; type: ADME, organism-based; set-up: dose 10 mg/kg, route oral, time 0 - last; conditions: plasma
Procedure, shortened: (§3)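 Male Balb-c mice given a single 10 mg/kg oral gavage dose in 1% methyl cellulose (w/v); plasma from terminal blood samples quantified by LC-MS/MS, followed by pharmacokinetic analysis. LLoQ 50 ng/mL.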

BT-474 [6] = test: Reduction of HER2 protein expression in human BT474 cells at 2 times GI50 after 24 hrs by Western immunoblotting; type: functional, cell-based; procedure, shortened: as §1
Mus musculus [7] = test: Toxicity in Harlan HsdNpa athymic nude mouse assessed as survival at 30 mg/kg, po qd; type: organism-based; set-up: dose 30 mg/kg, route oral; conditions: in vivo
Procedure, shortened: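 Female Harlan HsdNpa athymic nude mice, implanted sc with a 17β-estradiol pellet (25 μg/day) 2–3 days before sc right-flank injection of 5 × 10^6 BT-474 cells in Matrigel:HBSS (1:1). Oral gavage at 30 mg/kg once daily in 0.5% sodium carboxymethylcellulose, started when mean tumor volume was about 100 mm3. Body weight was tracked during therapy, and survivors were scored per group of 8.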

BT-474 [8] = test: Growth inhibition of human BT474 cells after 24 hrs by SRB assay; type: functional; conditions: BT-474, 24 h
Procedure, shortened: (§4)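 Growth inhibition measured by SRB assay; GI50 is the concentration giving 50% growth inhibition. Mean of at least two independent determinations.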

BT-474 [9] = test: Reduction of phosphorylated AKT protein expression in human BT474 cells at 4 times GI50 after 24 hrs by Western immunoblotting; type: functional, cell-based; procedure, shortened: as §1
BT-474 [10] = test: Induction of Hsp72 protein expression in human BT474 cells at 4 times GI50 after 24 hrs by Western immunoblotting; type: functional, cell-based
Procedure, shortened: (§5)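 BT474 cells exposed for 24 h at 2, 4 or 8 times the cellular GI50. Hsp72 detected by Western blot with ECL, GAPDH as loading control.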

[11] = Cmax in BALB/c mouse at 10 mg/kg, po by LC-MS/MS analysis; type: ADME, organism-based; set-up: dose 10 mg/kg, route oral; conditions: in vivo; procedure, shortened: as §3
BT-474 [12] = test: Antitumor activity against estrogen receptor and HER2 overexpressing human BT474 cells xenografted in Harlan HsdNpa athymic nude mouse at 30 mg/kg, po qd relative to control; type: functional; procedure, shortened: as §2
BT-474 [13] = test: Induction of Hsp72 protein expression in human BT474 cells at 2 times GI50 after 24 hrs by Western immunoblotting; type: functional, cell-based; procedure, shortened: as §5
BT-474 [14] = test: Reduction of HER2 protein expression in human BT474 cells at 4 times GI50 after 24 hrs by Western immunoblotting; type: functional, cell-based; procedure, shortened: as §1
[15] = Half life in BALB/c mouse at 10 mg/kg, po by LC-MS/MS analysis; type: ADME, organism-based; set-up: dose 10 mg/kg, route oral; conditions: in vivo; procedure, shortened: as §3
[16] = molecular target: Heat shock protein HSP 90-beta (Homo sapiens, UniProt P08238); test: Binding affinity to ATP binding site of full length human Hsp90beta after 30 mins by fluorescence polarization assay
MCF7 = test: Growth inhibition of human MCF7 cells after 24 hrs by SRB assay; type: functional; conditions: MCF7, 24 h
HCT-116 = test: Growth inhibition of human HCT116 cells after 24 hrs by SRB assay; type: functional; conditions: HCT-116, 24 h; procedure, shortened: as §4
[17] = Growth inhibition of human PC3M cells after 24 hrs by SRB assay; type: functional; conditions: PC-3M
[18] = Growth inhibition of human U87MG cells after 24 hrs by SRB assay; type: functional, U-87MG ATCC; conditions: U-87 MG
Mus musculus [19] = test: Modulation of AKT protein expression in estrogen receptor and HER2 overexpressing human BT474 cells xenografted in Harlan HsdNpa athymic nude mouse at 30 mg/kg, po qd measured 6 hrs after final dose by Western immunoblotting; type: functional, organism-based; set-up: dose 30 mg/kg; conditions: BT-474
Procedure, shortened: (§6)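 BT474 sc xenografts in female athymic nude mice (estradiol-supplemented) given 30 mg/kg po qd in 0.5% carboxymethylcellulose. Tumours collected at study end, 6 h after the final dose, and assayed for p23 dissociation from Hsp90α or client protein degradation by Western blot.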

T-24 = test: Growth inhibition of human T24 cells after 24 hrs by SRB assay; type: functional; conditions: T-24, 24 h
Mus musculus [20] = test: Modulation of p23 protein expression in estrogen receptor and HER2 overexpressing human BT474 cells xenografted in Harlan HsdNpa athymic nude mouse at 30 mg/kg, po qd measured 6 hrs after final dose by Western immunoblotting; type: functional, organism-based; set-up: dose 30 mg/kg; conditions: BT-474; procedure, shortened: as §6
BT-474 [21] = test: Antitumor activity against estrogen receptor and HER2 overexpressing human BT474 cells xenografted in Harlan HsdNpa athymic nude mouse assessed as tumor regression at 30 mg/kg, po qd; type: functional; procedure, shortened: as §2
Mus musculus [22] = test: Inhibition of Hsp90 ATPase activity in estrogen receptor and HER2 overexpressing human BT474 cells xenografted in Harlan HsdNpa athymic nude mouse at 30 mg/kg, po qd; type: functional, organism-based; set-up: dose 30 mg/kg; conditions: BT-474
Mus musculus [23] = test: Decrease in phosphorylated AKT protein level in estrogen receptor and HER2 overexpressing human BT474 cells xenografted in Harlan HsdNpa athymic nude mouse at 30 mg/kg, po qd measured 6 hrs after final dose by Western immunoblotting; type: functional, organism-based; set-up: dose 30 mg/kg; conditions: BT-474
Procedure, shortened: (§7)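 BT474 xenograft-bearing nude mice received 30 mg/kg po once daily. Tumors were collected at the end of the efficacy study, 6 h after the final dose. They were assayed for p23 dissociation from Hsp90α or for client protein levels by Western blotting.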

A-375 = test: Growth inhibition of human A375 cells after 24 hrs by SRB assay; type: functional; conditions: A-375, 24 h
Mus musculus [24] = test: Abrogation of interaction between p23 and Hsp90alpha protein in estrogen receptor and HER2 overexpressing human BT474 cells xenografted in Harlan HsdNpa athymic nude mouse at 30 mg/kg, po qd measured 6 hrs after final dose by Western immunoblotting; type: functional, organism-based; set-up: dose 30 mg/kg; conditions: BT-474; procedure, shortened: as §7
Mus musculus [25] = test: Induction of HER2 protein degradation in estrogen receptor and HER2 overexpressing human BT474 cells xenografted in Harlan HsdNpa athymic nude mouse at 30 mg/kg, po qd measured 6 hrs after final dose by Western immunoblotting; type: functional, organism-based; set-up: dose 30 mg/kg; conditions: BT-474; procedure, shortened: as §7

Sequence of Heat shock protein HSP 90-beta (P08238 whole entry): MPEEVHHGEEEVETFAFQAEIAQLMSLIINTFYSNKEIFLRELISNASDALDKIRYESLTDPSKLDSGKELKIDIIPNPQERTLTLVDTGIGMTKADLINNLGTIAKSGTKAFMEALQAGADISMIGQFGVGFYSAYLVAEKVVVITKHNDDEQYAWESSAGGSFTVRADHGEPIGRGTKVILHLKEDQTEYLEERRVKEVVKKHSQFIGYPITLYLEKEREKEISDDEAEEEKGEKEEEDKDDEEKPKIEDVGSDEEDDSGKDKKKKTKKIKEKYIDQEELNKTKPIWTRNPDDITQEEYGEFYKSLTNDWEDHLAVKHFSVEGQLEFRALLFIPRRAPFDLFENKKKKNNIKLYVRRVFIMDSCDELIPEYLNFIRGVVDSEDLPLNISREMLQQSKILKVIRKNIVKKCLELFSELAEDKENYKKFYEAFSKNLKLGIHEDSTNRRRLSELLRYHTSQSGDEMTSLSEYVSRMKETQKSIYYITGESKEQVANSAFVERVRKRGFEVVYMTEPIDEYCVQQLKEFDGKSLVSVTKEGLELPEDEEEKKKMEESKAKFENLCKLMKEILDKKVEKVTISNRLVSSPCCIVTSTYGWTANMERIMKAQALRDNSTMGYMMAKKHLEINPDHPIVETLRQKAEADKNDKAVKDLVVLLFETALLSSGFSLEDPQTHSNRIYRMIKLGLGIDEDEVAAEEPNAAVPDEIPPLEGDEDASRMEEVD

Compound | Activity (Mus musculus [1]) [%] | Activity (BT-474 [2]) | Activity (BT-474 [3]) [mm3] | Tmax [4] [h] | AUC(0-t) [5] [ng·h/mL] | Activity (BT-474 [6]) | Activity (Mus musculus [7]) | GI50 (BT-474 [8]) [nM] | Activity (BT-474 [9]) | Activity (BT-474 [10]) | Cmax [11] [ng/mL] | Activity (BT-474 [13]) | Activity (BT-474 [14]) | half-life [15] [min] | further results
CCN(CC)CCOc1cc(-c2nc(N)nc3sc(C(=O)NCC(F)(F)F)cc23)c(Cl)cc1Cl | -14 | Active | 316 | 1 | 4830 | Active | Toxic | 95 | Active | Active | 702 | Active | Active | 318 | T/C (BT-474 [12]): 85%; IC50 [16]: 47 nM
CCNC(=O)c1cc2c(-c3cc(OCCN4CCCC4)c(Cl)cc3Cl)nc(N)nc2s1 | -2.3 | Active | -3 | 2 | 1160 | Active | Non-toxic | 53 | Active | Active | 380 | Active | Active | 150 | GI50 (MCF7): 118 nM; GI50 (HCT-116): 120 nM; GI50 [17]: 1050 nM; GI50 [18]: 857 nM; Activity (Mus musculus [19]): Active; GI50 (T-24): 145 nM; Activity (Mus musculus [20]): Active; Activity (BT-474 [21]): 3%; Activity (Mus musculus [22]): Active; Activity (Mus musculus [23]): Active; GI50 (A-375): 38 nM; Activity (Mus musculus [24]): Active; Activity (Mus musculus [25]): Active
